Among the data in ChEMBL document CHEMBL1158505, “Phenolics from Glycyrrhiza glabra roots and their PPAR-gamma ligand-binding activity” (Bioorg Med Chem, 2010) are Activity values, retold here.

Active and inactive are the calls of the source. The rule behind the calls is not given here.

This experiment concerns the target T1, Peroxisome proliferator-activated receptor gamma (Homo sapiens) (UniProt P37231).
T1 sequence (whole entry): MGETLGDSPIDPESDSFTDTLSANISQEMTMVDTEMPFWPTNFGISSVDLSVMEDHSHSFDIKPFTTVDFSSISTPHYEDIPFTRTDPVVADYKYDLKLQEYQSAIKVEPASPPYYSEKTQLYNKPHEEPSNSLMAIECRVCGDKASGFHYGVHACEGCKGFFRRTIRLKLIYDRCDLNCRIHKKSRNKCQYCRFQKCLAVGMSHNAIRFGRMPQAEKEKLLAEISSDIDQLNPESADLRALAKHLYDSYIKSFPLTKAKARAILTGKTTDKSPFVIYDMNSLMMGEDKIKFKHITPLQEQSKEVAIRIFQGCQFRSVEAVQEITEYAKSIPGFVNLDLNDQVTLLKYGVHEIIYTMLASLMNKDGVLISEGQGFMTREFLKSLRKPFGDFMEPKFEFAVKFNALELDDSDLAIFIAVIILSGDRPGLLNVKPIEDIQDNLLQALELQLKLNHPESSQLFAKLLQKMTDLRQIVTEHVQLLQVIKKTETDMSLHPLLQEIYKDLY
The experiment in a line: Binding affinity to human recombinant […] expressed in african green monkey CV1 cells coexpressing GAL4-luc reporter by microplate scintillation counter. In kind it is cell-based. The following applies: CV-1. The method, boiled down: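 GAL4-PPAR-γ chimera reporter assay in CV-1 monkey kidney cells seeded at 6 × 10³ cells/well in DMEM with 10% FBS and ascorbic acid, 37 °C, 5% CO2, 24 h. Cells transfected with pM-hPPAR-γ and p4×UASg-tk-luc, then 24 h later given DMEM with 10% charcoal-treated FBS plus sample (2 or 10 μg/mL; final DMSO 0.1%) for 24 h. Luciferase luminescence expressed relative to DMSO control; n = 4.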
Regarding `CC1(C)C=Cc2c(ccc3c2OC[C@H]2c4ccc(O)cc4O[C@@H]32)O1`, the result was Active.
Next, `CC(C)=CCc1cc2c(=O)cc(-c3ccc(O)cc3)oc2cc1O`: “Active”.
Turning to `CC1(C)C=Cc2c(ccc3c2OC[C@@H](c2cc(C=O)c(O)cc2O)C3)O1`, the outcome was Active.
The same measure for `COc1cc(O)ccc1/C=C/C(=O)c1ccc(O)cc1`: “Active”; for `CC(C)=CCc1cc([C@H]2Oc3cc(O)ccc3C(=O)[C@@H]2O)ccc1O`: “Active”.
As for `CC(C)=CCc1c(O)ccc([C@@H]2COc3c(ccc(O)c3CC=C(C)C)C2)c1O`, the result was Active.
The same measure for `CC(C)=CCc1cc([C@@H]2CC(=O)c3ccc(O)c(CC=C(C)C)c3O2)ccc1O`: “Active”; for `COc1ccc([C@@H]2COc3cc(O)ccc3C2)c(O)c1O`: “Active”; for `CC(C)=CCc1c(O)cc(O)c2c(=O)c(-c3ccc(O)c(O)c3)coc12`: “Active”.
The same measure for `CC1(C)C=Cc2c(ccc(-c3coc4cc(O)ccc4c3=O)c2O)O1`: “Active”.
For the compound `CC1(C)C=Cc2c(ccc3cc(-c4ccc(O)cc4O)c(=O)oc23)O1`, the outcome was Active.
The same measure for `CC(C)=CCc1cc([C@@H]2CC(=O)c3ccc4c(c3O2)C=CC(C)(C)O4)ccc1O`: “Active”.
